The test system of data set [1] is Human immunodeficiency virus 1. The experiment in a line: Antiviral activity against HIV1 NL4-3 infected in human MT4 cells after 3 days by luciferase reporter gene assay. Format: functional, organism-based. The following applies: Human immunodeficiency virus 1, NL4-3, MT4, 72 h. Background: In a reporter assay the amount or activity of a reporter protein is the signal.

Data set [2] is described as follows: Cytotoxicity in human MT4 cells assessed as reduction of cell viability incubated for 3 days by CytoTox-Glo cytotoxicity assay. Format: cell-based.
The nature of data set [3]: Selectivity index, ratio of CC50 for human MT4 cells […] NL4-3 infected in human MT4 cells. Format: toxicity, cell-based. The note with it: MT4 cells and HIV1 NL4-3 infected MT4 cells, read-out: Ratio CC50/EC50.
Data set [4] concerns Human immunodeficiency virus 1. Kind of data set: Inhibition of HIV1-mediated cellular entry in HIV1 NL4-3 VPR-GFP infected human TZM-bl cells incubated for 2 hrs by confocal microscopy. Format: functional, organism-based. The gist of the method: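 TZM-bl cells were infected with NL4-3/Vpr-GFP virus, with or without test compound at 1 µM, for 2 h. Nuclei were stained with DAPI 2 h post infection, and confocal microscopy imaged GFP. Cytosolic GFP dispersal marked entry; GFP puncta marked virus arrested at the cell or endosomal membrane. Uninfected DAPI-stained cells served as background.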

Data set [5] concerns Human immunodeficiency virus 1. The experiment in a line: Potency index, ratio of EC50 for aloperine to EC50 for test compound for antiviral activity against HIV1 NL4-3 infected in human MT4 cells after 3 days by luciferase reporter gene assay. Format: functional.
The test system of another data set is Influenza A virus. The experiment in a line: Antiviral activity against Influenza A virus (A/Puerto Rico/8/1934(H1N1)) infected in MDCK cells assessed as inhibition of virus-induced cytopathic effect incubated for 48 hrs by Cell-titer-Glo assay. Format: functional, organism-based.
Data set [6] can be described thus: Cytotoxicity in MDCK cells assessed as reduction of cell viability incubated for 2 days by CytoTox-Glo cytotoxicity assay. Format: cell-based, Canis lupus familiaris. The note with it: dog.
For data set [7], the target named is Envelope glycoprotein gp160 (Human immunodeficiency virus 1) (UniProt Q6QLK5). Kind of data set: Induction of conformational changes in HIV1 NLDH120 envelope glycoprotein gp120 transfected in COS cells assessed as increase in gp120 binding of monoclonal antibody 17b at 10 uM after 48 hrs by FACS. Format: cell-based. (In general: In flow cytometry, cells or beads pass a laser one at a time.)

A short description of data set [8]: Selectivity index, ratio of EC50 for antiviral activity against influenza A virus (A/Puerto Rico/8/1934(H1N1)) infected in MDCK cells to EC50 for antiviral activity against HIV1 NL4-3 infected in human MT4 cells.

Activity calls are given as the source filed them. The rule behind the calls is not given here. Some results are limits rather than exact numbers.

Chain of Envelope glycoprotein gp160 (Human immunodeficiency virus 1) (Q6QLK5 1-814): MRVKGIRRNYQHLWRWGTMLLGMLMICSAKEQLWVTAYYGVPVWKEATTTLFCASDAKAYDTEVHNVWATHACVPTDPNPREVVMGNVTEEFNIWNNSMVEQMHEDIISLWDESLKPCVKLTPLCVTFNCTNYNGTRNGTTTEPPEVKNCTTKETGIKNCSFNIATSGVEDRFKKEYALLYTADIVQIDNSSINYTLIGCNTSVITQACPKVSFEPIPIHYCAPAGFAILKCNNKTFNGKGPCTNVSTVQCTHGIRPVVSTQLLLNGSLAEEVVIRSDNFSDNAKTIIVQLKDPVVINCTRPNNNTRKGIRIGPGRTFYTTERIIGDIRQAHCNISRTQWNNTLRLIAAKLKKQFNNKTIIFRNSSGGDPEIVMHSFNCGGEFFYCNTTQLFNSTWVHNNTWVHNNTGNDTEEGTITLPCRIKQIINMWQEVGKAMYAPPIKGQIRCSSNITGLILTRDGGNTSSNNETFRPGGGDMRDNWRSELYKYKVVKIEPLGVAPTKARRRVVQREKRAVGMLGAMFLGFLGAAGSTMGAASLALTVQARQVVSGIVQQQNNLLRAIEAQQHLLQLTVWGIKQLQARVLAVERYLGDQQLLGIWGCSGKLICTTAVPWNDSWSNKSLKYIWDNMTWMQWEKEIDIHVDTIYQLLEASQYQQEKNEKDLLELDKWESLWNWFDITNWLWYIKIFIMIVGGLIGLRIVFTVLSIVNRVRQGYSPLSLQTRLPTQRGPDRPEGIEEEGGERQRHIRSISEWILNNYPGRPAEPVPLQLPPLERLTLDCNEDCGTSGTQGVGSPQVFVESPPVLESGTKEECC

As a reminder, the EC50 is the concentration giving half of the maximal effect. A word on the CC50: it is the concentration giving 50% cytotoxicity. The molecule `O=C(NCCCCN1CCCC2=C[C@H]3C[C@H](CN4CCCC[C@H]34)[C@@H]21)c1ccc(C(F)(F)F)c(F)c1` displayed an EC50 in [1] of 2.22 µM. Also, in [2], the CC50 at 72 h was over 40 µM.

In the case of `O=C(Cc1ccc(S(=O)(=O)C(F)(F)F)cc1)NCCCCN1CCCC2=C[C@H]3C[C@H](CN4CCCC[C@H]34)[C@@H]21`, the figures for the concentration for a half-maximal effect (EC50) (in [1]; with Influenza A virus (mdck)) were 0.12 µM and “Not Active”, respectively. In addition, in data set [2], the CC50 at 72 h was determined as 28.8 µM. In data set [3], the selectivity ratio was found to be 240. Also, the inhibition entry in data set [4] was “Active”. Also, the “Ratio EC50” value in data set [5] amounted to 15. In addition, the CC50 at 48 h in data set [6] was over 80 µM. In addition, the outcome in data set [7] was Active.

Turning to `C1=C2CCCN[C@H]2[C@@H]2C[C@H]1[C@H]1CCCCN1C2`, the “Ratio EC50” value in data set [8] was 7. In [2], the half-maximal cytotoxic concentration (CC50) at 72 h is over 86 µM. For the same molecule, the CC50 at 48 h in [6] is over 80 µM.

`O=C(Cc1ccc(OC(F)(F)F)cc1)NCCCCN1CCC[C@H]2C[C@H]3C[C@H](CN4CCCC[C@H]34)[C@@H]21` yielded a concentration giving a half-maximal response (EC50) in data set [1] of 1.5 µM. The CC50 at 72 h in [2] is over 40 µM.

Turning to `O=C(NCCCCN1CCCC2=C[C@H]3C[C@H](CN4CCCC[C@H]34)[C@@H]21)c1ccc(C(=O)c2ccccc2)cc1`, the 50% effective concentration (EC50) was 0.97 µM in [1] and “Not Active” with Influenza A virus (mdck). For the same molecule, the half-maximal cytotoxic concentration (CC50) at 72 h in [2] was over 40 µM. Also, in data set [6], the CC50 at 48 h is 31.6 µM.

Take `O=C(NCCCCN1CCCC2=C[C@H]3C[C@H](CN4CCCC[C@H]34)[C@@H]21)c1ccc(-c2cccs2)cc1`: the EC50 in data set [1] is over 3 µM. The cytotoxic concentration (CC50) at 72 h in data set [2] was found to be 16.2 µM.

In [1], `O=C(NCCCCN1CCCC2=C[C@H]3C[C@H](CN4CCCC[C@H]34)[C@@H]21)c1ccc2c(c1)OCO2` gave an EC50 of over 3 µM. In addition, the half-maximal cytotoxic concentration (CC50) at 72 h in data set [2] was over 40 µM.

As for `O=C(Cc1ccc2c(c1)OCO2)NCCCCN1CCCC2=C[C@H]3C[C@H](CN4CCCC[C@H]34)[C@@H]21`, in data set [1], the EC50 is over 3 µM. In data set [2], the cytotoxic concentration (CC50) at 72 h was over 40 µM.

On to `O=C(Cc1ccc(SC(F)(F)F)cc1)NCCCCN1CCCC2=C[C@H]3C[C@H](CN4CCCC[C@H]34)[C@@H]21`, for which the 50% effective concentration (EC50) in data set [1] is 0.18 µM; in the data set with Influenza A virus (mdck), “Not Active”. For the same molecule, the cytotoxic concentration (CC50) at 72 h in data set [2] is 23.8 µM. Further, the cytotoxic concentration (CC50) at 48 h in [6] came out at 45.1 µM.

Turning to `O=C(NCCCCN1CCCC2=C[C@H]3C[C@H](CN4CCCC[C@H]34)[C@@H]21)c1ccc(-c2ccsc2)cc1`, in data set [1], a half-maximal response (EC50) required 1.32 µM. Also, in [2], the CC50 at 72 h turned out to be 21.2 µM.

Molecule `O=C(Cc1ccc(OC(F)(F)F)cc1)NCCCCN1CCC[C@@H]2C[C@H]3C[C@H](CN4CCCC[C@H]34)[C@@H]21` yielded an EC50 in [1] of 2.8 µM. Also, the CC50 at 72 h in [2] is over 40 µM.

As for `O=C(NCCCCN1CCCC2=C[C@H]3C[C@H](CN4CCCC[C@H]34)[C@@H]21)C1CCC(C(F)(F)F)CC1` (some centres not stated), the EC50 in [1] was over 3 µM. The CC50 at 72 h in [2] was over 40 µM.

Take `CS(=O)(=O)c1ccc(CC(=O)NCCCCN2CCCC3=C[C@H]4C[C@H](CN5CCCC[C@H]45)[C@@H]32)cc1`: in [1], the EC50 is over 3 µM. Moreover, the half-maximal cytotoxic concentration (CC50) at 72 h in data set [2] was over 40 µM.

As to `O=C(Cc1ccc(S(=O)(=O)C(F)(F)F)cc1)NCCCCN1CCC[C@H]2C[C@H]3C[C@H](CN4CCCC[C@H]34)[C@@H]21`, in data set [1], the concentration giving a half-maximal response (EC50) was over 3 µM. For the same molecule, in [2], the half-maximal cytotoxic concentration (CC50) at 72 h was over 40 µM.

Regarding `O=C(Cc1ccc(Br)cc1)NCCCCN1CCCC2=C[C@H]3C[C@H](CN4CCCC[C@H]34)[C@@H]21`, the 50% effective concentration (EC50) in data set [1] was 1.32 µM. The half-maximal cytotoxic concentration (CC50) at 72 h in data set [2] is over 40 µM.

Consider `O=S(=O)(Cc1ccc(OC(F)(F)F)cc1)NCCCCN1CCCC2=C[C@H]3C[C@H](CN4CCCC[C@H]34)[C@@H]21`, for which the EC50 in [1] is over 3 µM. The CC50 at 72 h in [2] came to 35.7 µM.

In the case of `CC(C)(C)c1ccc(C(=O)NCCCCN2CCCC3=C[C@H]4C[C@H](CN5CCCC[C@H]45)[C@@H]32)cc1`, in [1], the EC50 came out at 2.15 µM. Moreover, the CC50 at 72 h in data set [2] was found to be 12.9 µM.

In data set [1], `O=C(Cc1ccc(S(=O)(=O)C(F)(F)F)cc1)NCCCCN1CCC[C@@H]2C[C@H]3C[C@H](CN4CCCC[C@H]34)[C@@H]21` showed a 50% effective concentration (EC50) of over 3 µM. Further, the CC50 at 72 h in data set [2] was over 40 µM.

As for `O=C(Cc1ccc([S+]([O-])C(F)(F)F)cc1)NCCCCN1CCCC2=C[C@H]3C[C@H](CN4CCCC[C@H]34)[C@@H]21` (some centres not stated), in data set [1], the concentration for a half-maximal effect (EC50) was 1.67 µM. Besides, the CC50 at 72 h in data set [2] was over 40 µM.

`O=S(=O)(NCCCCN1CCCC2=C[C@H]3C[C@H](CN4CCCC[C@H]34)[C@@H]21)c1ccc(OC(F)(F)F)cc1` displayed a half-maximal effective concentration (EC50) in data set [1] of over 3 µM. The cytotoxic concentration (CC50) at 72 h in data set [2] is over 40 µM.

On to `O=C(Cc1ccc(OC(F)(F)F)cc1)NCCCCN1CCCC2=C[C@H]3C[C@H](CN4CCCC[C@H]34)[C@@H]21`, for which, in the data set on Influenza A virus (Influenza A virus, A/Puerto Rico/8/1934(H1N1), MDCK, 48 h, read-out: EC50), the 50% effective concentration (EC50) was determined as 18.9 µM. For the same molecule, in data set [6], the CC50 at 48 h was over 80 µM.

The molecule `O=C(NCCCCN1CCCC2=C[C@H]3C[C@H](CN4CCCC[C@H]34)[C@@H]21)C1CCC(F)(F)CC1` came in with an EC50 in [1] of 2.44 µM. The CC50 at 72 h in data set [2] was over 40 µM.

With `O=C(Cc1ccc(S(=O)(=O)CC(F)(F)F)cc1)NCCCCN1CCCC2=C[C@H]3C[C@H](CN4CCCC[C@H]34)[C@@H]21`, in data set [1], the concentration for a half-maximal effect (EC50) was over 3 µM. Moreover, in data set [2], the CC50 at 72 h was over 40 µM.

Consider `O=C(NCCCCN1CCCC2=C[C@H]3C[C@H](CN4CCCC[C@H]34)[C@@H]21)C(=O)c1ccc(C(F)(F)F)cc1`, for which the figures for the EC50 (in [1]; in the data set on Influenza A virus (mdck)) were 0.99 µM and “Not Active”, respectively. In addition, in data set [2], the half-maximal cytotoxic concentration (CC50) at 72 h is over 40 µM. In [6], the CC50 at 48 h is over 80 µM.

Take `O=C(NCCCCN1CCCC2=C[C@H]3C[C@H](CN4CCCC[C@H]34)[C@@H]21)c1ccc(CNS(=O)(=O)C(F)(F)F)cc1`: in data set [2], the CC50 at 72 h is over 40 µM.

With `O=C(NCCCCN1CCCC2=C[C@H]3C[C@H](CN4CCCC[C@H]34)[C@@H]21)c1ccc(S(=O)(=O)F)cc1`, the 50% cytotoxic concentration (CC50) at 72 h in data set [2] is 38.5 µM.

As to `O=C(Cc1ccc(C(F)(F)F)cc1)NCCCCN1CCCC2=C[C@H]3C[C@H](CN4CCCC[C@H]34)[C@@H]21`, the EC50 in data set [1] was 0.81 µM; with Influenza A virus (mdck), “Not Active”. Also, the CC50 at 72 h in [2] was over 40 µM. Besides, in data set [6], the CC50 at 48 h was over 80 µM.

With `O=C(NCCCCN1CCCC2=C[C@H]3C[C@H](CN4CCCC[C@H]34)[C@@H]21)c1ccc(S(=O)(=O)C(F)(F)F)cc1`, the EC50 is 0.55 µM in data set [1] and “Not Active” with Influenza A virus (mdck). In data set [2], the 50% cytotoxic concentration (CC50) at 72 h is over 40 µM. Moreover, the half-maximal cytotoxic concentration (CC50) at 48 h in [6] is over 80 µM.

Turning to `O=C(CCc1ccc(OC(F)(F)F)cc1)NCCCCN1CCCC2=C[C@H]3C[C@H](CN4CCCC[C@H]34)[C@@H]21`, in data set [1], the EC50 is over 3 µM. For the same molecule, in data set [2], the CC50 at 72 h is over 40 µM.

The molecule `CC(C)(C)c1ccc(CC(=O)NCCCCN2CCCC3=C[C@H]4C[C@H](CN5CCCC[C@H]45)[C@@H]32)cc1` returned an EC50 in data set [1] of 2.09 µM. The CC50 at 72 h in data set [2] was over 40 µM.

For the molecule `O=C(CC1CCC(F)(F)CC1)NCCCCN1CCCC2=C[C@H]3C[C@H](CN4CCCC[C@H]34)[C@@H]21`, the EC50 in data set [1] is 1.94 µM. For the same molecule, in data set [2], the CC50 at 72 h is over 40 µM.

Source of the values: ChEMBL document CHEMBL4130569, “Structure Optimization of Aloperine Derivatives as HIV-1 Entry Inhibitors” (ACS Med Chem Lett, 2017).
